High-throughput results (PubChem BioAssay)
TNAP act DEA: activators of human TNAP at intermediate phosphate acceptor; P05186; purified TNAP, CDP-star luminescence, 100 mM DEA, 30 min; hits give high values; scale: 0 levamisole-inhibited, 1 vehicle-only enzyme; activation factor at 20 µM; AID 813; 64,000 tested, under 10 active;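 active = activation factor of at least 2 at 20 µM, relative to controls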
Target sequence (P05186 whole entry, looked up): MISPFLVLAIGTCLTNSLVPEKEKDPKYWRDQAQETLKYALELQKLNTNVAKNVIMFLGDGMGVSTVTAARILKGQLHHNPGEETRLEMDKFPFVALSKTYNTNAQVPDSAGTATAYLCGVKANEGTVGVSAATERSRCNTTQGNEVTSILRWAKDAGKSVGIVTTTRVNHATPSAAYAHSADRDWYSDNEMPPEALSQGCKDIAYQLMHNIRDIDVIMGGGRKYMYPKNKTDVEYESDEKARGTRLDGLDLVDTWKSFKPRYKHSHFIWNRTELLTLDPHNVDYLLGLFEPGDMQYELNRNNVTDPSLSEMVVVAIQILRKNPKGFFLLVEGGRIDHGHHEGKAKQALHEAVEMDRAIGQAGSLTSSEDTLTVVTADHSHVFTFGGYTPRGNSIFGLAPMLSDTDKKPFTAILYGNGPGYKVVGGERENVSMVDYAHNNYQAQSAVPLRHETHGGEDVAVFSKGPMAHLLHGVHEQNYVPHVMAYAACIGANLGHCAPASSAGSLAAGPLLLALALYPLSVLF
E coli WT exp: blocks growth of wild type E. coli BW25113 | OD600 absorbance | growth inhibition, % at 100 µM | 98,000 tested, 0.15% active | AID 710;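 active = growth inhibition above about 50% at one test dose, limit read from the data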;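 note: growth measured after 20 h incubation at 37 °C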
tolC growth inh: blocks growth of E. coli BW25113 tolC mutant; 65,000 tested, 2.2% active; OD615; AID 573; growth inhibition, % at 10 µM (by protocol);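 active = growth inhibition at or above a cutoff equal to the mean over every tested compound plus 3 SD, cut at about 60% in these data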;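 note: growth measured after 20 h incubation at 37 °C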
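Test system: E. coli BW25113 ΔtolC::kan bacteria | Medium: Kanamycin-containing LB broth (50 µg/mL) | Dosing: One dose of 10 µM final | Times: 20 h incubation with compound, 37 °C | Detection: Optical density read at 615 nm | Read-out basis: Percent growth inhibition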
WNV NS2B-NS3 inh: blocks West Nile virus NS2B-NS3 protease activity. WNV NS2B-NS3 protease, fluorogenic substrate Ex360/Em465; hits give low values. z-score (no concentration beside the values). 65,000 tested, 0.18% active. AID 577; in the data active = z-score below about -3
BAP1 block: blocks human BAP1 ubiquitin-AMC hydrolysis | Q92560 | 72,000 tested, 0.48% active | recombinant BAP1, Ub-AMC hydrolysis fluorescence kinetic; hits give low values | AID 436 | calls only at 20 µM;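 active = activity remaining at or below 50% of control, provided the compound also passes the data quality filters; inactive = the rest, including low values that fail the filters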;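 note: 100% = DMSO wells rate and 0% = substrate alone blank rate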
* = called active by the depositor; i = inactive; nt = not tested or not shown. Shown is part of a subset that was picked to be rich in hits.

SMILES | TNAP act DEA | E coli WT exp | tolC growth inh | WNV NS2B-NS3 inh | BAP1 block
CCCCCOC(=O)c1ccccc1C(=O)O | 0.8 | -2.0 | -18.7 | -1.54 | i
CC(=O)Nc1cccc(NC(=O)c2cc3ccccc3o2)c1 | 0.9 | 5.0 | 15.3 | 1.28 | i
COc1cccc(Oc2cn[nH]c2-c2ccc(OC)cc2O)c1 | 1 | 20.0 | 97.2* | 0.32 | i
O=C(CN1CCN(c2nc3ccccc3s2)CC1)Nc1ccc([N+](=O)[O-])cc1 | nt | nt | nt | nt | i
Cc1ccc(CN(c2ccc(C(=O)N3CCCC3)cc2)S(C)(=O)=O)cc1 | 1 | 9.0 | 0.0 | -0.63 | i
O=C(Nc1ccc(Br)c(Cl)c1)c1ccco1 | 1 | 5.0 | 100.0* | -0.15 | i
NC1=NC(c2cccc(O)c2)n2c(nc3ccccc32)N1 (configuration not stated) | 0.9 | 1.0 | -16.0 | 0.58 | i
CCOc1ccccc1C(=O)Nc1cc(Cl)ccc1O | 0.9 | -16.0 | 100.0* | -0.78 | i
COc1ccccc1N1CCN(C(=O)c2cc(-c3ccc(C)cc3)on2)CC1 | 0.9 | -12.0 | 85.6* | 0.8 | i
COc1ccccc1N1CCN(C(=O)c2cc(C3CC3)on2)CC1 | 0.9 | -4.0 | 1.9 | -0.33 | i
CCCN(CCC)S(=O)(=O)c1ccc(C(=O)Nc2nnc(-c3cc(OC)cc(OC)c3)o2)cc1 | 1 | -6.0 | 97.8* | 2.58 | nt
O=C1CC(N(CCc2ccccc2)C(=S)Nc2cc(Cl)ccc2Cl)C(=O)N1c1c(Cl)cccc1Cl (configuration not stated) | nt | -15.0 | nt | nt | nt
COc1ccc(NS(=O)(=O)c2ccc3c(c2)Cc2ccccc2-3)cn1 | 0.9 | -9.0 | 100.0* | 0.54 | i
CCOC(=O)C1CCN(C(c2cccnc2)c2c(NC(=O)c3ccco3)sc(C)c2C)CC1 (configuration not stated) | 0.9 | -11.0 | 76.6* | -0.29 | nt
CC(C)COc1ccc(Cc2cnc(N)nc2N)cc1 | nt | 66.0* | nt | nt | nt
O=C(CSc1ncnc2ccccc12)Nc1ccc(N2CCOCC2)cc1 | 0.9 | 6.0 | 3.3 | -0.28 | i
Cc1ccc(SC/C(O)=C(\C#N)c2nc3ccccc3s2)cc1 | 0.9 | -15.0 | 83.2* | -0.24 | i
Cc1sc(NC(=O)c2ccco2)c(C(c2cccnc2)N2CCN(c3ccc(F)cc3)CC2)c1C (configuration not stated) | 1 | -12.0 | 13.1 | -0.74 | i
CCN(CC)C(=O)C(=O)N/N=C/c1ccc(Br)cc1 | nt | 0.0 | nt | nt | nt
COc1ccccc1-c1c(C)nn2c(N3CCCCCC3)cc(C)nc12 | 1 | -1.0 | 59.9 | 0.39 | i
Cc1cc(C(=O)OCc2nc3ccccc3s2)c(C)o1 | 0.9 | 1.0 | 100.0* | 0.38 | i
COc1cccc(-c2nnc(NC(=O)c3cccc(F)c3)o2)c1 | 0.9 | nt | 100.0* | -0.29 | i
CCCCCC(=O)N1CCCC(c2nc(-c3ccc(OC)cc3)no2)C1 (configuration not stated) | nt | -14.0 | nt | nt | nt
CCCOC(=O)c1ccc(Oc2c(-c3ccc(OCC)cc3O)n[nH]c2C)cc1 | 1 | 13.0 | 26.0 | 0.19 | i
O=C(CSc1ncc(-c2ccc(F)cc2)n1Cc1ccco1)Nc1ccc2c(c1)OCO2 | 1 | 2.0 | 69.7* | -0.39 | i
SMILES | TNAP act DEA | E coli WT exp | tolC growth inh | WNV NS2B-NS3 inh | BAP1 block
CCSc1nnc(NC(=O)c2cccc(OCc3c(C)noc3C)c2)s1 | 0.9 | -6.0 | 62.0* | 0.55 | nt
CC(C)(C)C(=O)Cn1c(=N)n(Cc2ccccc2Cl)c2ccccc21 | nt | -6.0 | nt | nt | nt
C=CCc1ccccc1OCC(O)CN(CC)CC (configuration not stated) | nt | 0.0 | nt | nt | nt
O=C(Nc1sc2c(c1C(=O)O)CCC2)c1cccs1 | 1 | -3.0 | 76.1* | 0.3 | i
Cc1ccc(Nc2nc(CSc3nnnn3-c3ccccc3)cs2)cc1 | 1 | -20.0 | 94.2* | -0.21 | nt
NC(=S)c1ccc[n+]([C@@H]2O[C@@H](COP(=O)([O-])OP(=O)(O)OC[C@H]3O[C@@H](n4cnc5c(N)ncnc54)C(OP(=O)(O)O)[C@H]3O)C(O)C2O)c1 (some centres not stated) | nt | nt | nt | nt | i
CC1=C(C(=O)OCCc2ccccc2)C(c2ccccc2Cl)NC(=O)N1 (configuration not stated) | nt | nt | nt | nt | i
Cc1cc2n(n1)C(c1ccc(O)cc1)Nc1ccccc1-2 (configuration not stated) | 0.9 | 4.0 | 5.5 | -0.29 | i
CCCCCCCOc1ccc(OC(=O)c2cccnc2)cc1 | nt | -4.0 | nt | nt | nt
O=C(NCc1ccco1)C(c1cccs1)N(C(=O)C1COc2ccccc2O1)c1cccc(O)c1 (configuration not stated) | 0.9 | -8.0 | 75.9* | -1.2 | i
